The series can be described thus: Toxicity liver stage against HepG2, at 10uM. Set-up: test concentration 10 uM, cell line HepG2-A16-CD81EGFP. The conditions noted are these: human, HepG2-A16-CD81EGFP cells; read-out: INHIBITION
In kind it is cell-based. An outline of the steps:
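Uninfected HepG2-A16-CD81EGFP cells, 3 × 10^3 per well, 1536-well, plated on prespotted compound at 10 μM final, parasite-free screening media added to match infected plates; puromycin 10 μM positive, DMSO 0.5% negative; run in parallel with 48 h PbLuc assay at 37 °C, 5% CO2; viability by CellTiter-Glo luminescence, normalized to controls.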
For the compound `Cc1ccc(S(=O)(=O)Nc2c(C)nn(C)c2C)cc1C`, the cytotoxicity at 10 µM came to 12.9%.
The same measure for `CN1CCC(NC(=O)NCc2csc(Br)c2)CC1`: -8.92%; for `CC(C)(C)c1cc(C[C@H]2CNCC[C@H]2CC(=O)NCc2cccs2)no1`: -2.28%.
The same measure for `CCOC(=O)CNC(=O)NCc1cccn1Cc1cccc(C)c1`: 9.24%; for `CCC(C)[C@H](NC(=O)c1cc(F)ccc1-n1cnnn1)C(=O)OC` (some centres not stated): 2.53%.
The same measure for `COC(=O)c1cc2c(=O)n(C3CCCC3)ccc2nc1C`: -43.9%; for `O=c1c(NCCc2ccc(O)cc2)c(NCc2ccco2)c1=O`: -10.7%.
On to `O=C(CCCNc1ncccn1)Nc1ccc(Cn2cncn2)cc1`, for which the cytotoxicity at 10 µM is 0.55%.
The same measure for `COc1ccc2cc(NC(=O)CCCNc3ncccn3)cnc2c1`: -50.5%; for `CCOc1cc(NC(=O)C2CC(=O)N(c3cccc(OC)c3)C2)ncn1` (configuration not stated): -4.31%; for `O=S(=O)(NCC(O)c1ccoc1)c1ccc(Cl)s1` (configuration not stated): -9.34%.
Take `CC(C)c1nc(-c2cc(C(=O)O)c3ccccn23)cs1`: the cytotoxicity at 10 µM was 7.43%.
For `Cc1ccc(CN2CC[C@@H]3CN(S(C)(=O)=O)CCO[C@@H]3C2)o1` the value was 8.76%; for `CC(C)N1CCCc2sc(C(=O)NC3CC3)nc21`, -143%; for `O=c1cc(Cn2cncn2)nc2n1CCCN(Cc1ccco1)C2`, 7.61%.
With `CNC(=O)CSc1cnn(CC(=O)Nc2cccc(Cl)c2C)c(=O)c1Cl`, the cytotoxicity at 10 µM was -17.6%.
Turning to `CC(C)(C)NCc1nn(Cc2ccccc2)nc1-c1ccccc1`, the cytotoxicity at 10 µM worked out at 11.9%.
For `COc1cccc(C(C)Nc2ncnc3c2NC(=O)CN3)c1` (configuration not stated), the cytotoxicity at 10 µM turned out to be 9.76%.
`COc1ccc(CNc2ncnc3c2NC(=O)CN3)cc1`: the cytotoxicity at 10 µM turned out to be 11.8%.
Regarding `CCN(CC)C(=O)c1ccn(COc2cc(C)cc(C)c2)n1`, the cytotoxicity at 10 µM is 13.9%.
For `Cc1cc(N(C)C)nc(C2COCCN2Cc2cscn2)n1` (configuration not stated), the cytotoxicity at 10 µM was -6.94%.
On to `O=C(CCc1ccc(Cl)cc1)N[C@@H]1CC[C@@H](O)[C@@H]1O`, for which the cytotoxicity at 10 µM was determined as 3.85%.
The same measure for `Cn1cc(C2=NOC(C(=O)NC3(c4ccccc4F)CCCC3)C2)cn1` (configuration not stated): -0.269%.
Consider `COCCN1CCC(c2cncc(-c3ccccc3C)n2)CC1`, for which the cytotoxicity at 10 µM is -15.1%.
The same measure for `O=C1NCC2(CCCN(Cc3ccc(F)cc3)C2)Oc2ccccc21` (configuration not stated): -12.8%; for `Cc1noc(C)c1-c1cccc(CC2CCN(C(=O)c3cc[nH]n3)C2)n1` (configuration not stated): 2.31%.
For `CCn1cc(CN2C[C@@H]3CCCN3C[C@@H]2CCSC)c(C)n1` the value was 3.29%; for `O=C(c1cn(-c2ccc(C(F)(F)F)cn2)nn1)N1CCCCCC1`, -57.4%; for `N#Cc1ccc(CN2CCCC(Cn3cncn3)C2)c(F)c1` (configuration not stated), 0.762%.
The same measure for `O=C(CCc1ccccc1)NCC(O)c1c(F)cccc1F` (configuration not stated): -0.558%; for `Cc1cccc(S(=O)(=O)NCc2cccc(CS(C)(=O)=O)c2)c1`: -18.4%.
Consider `CC(NCc1nnc2n1CCCC2)c1nc(Cc2ccccc2)no1` (configuration not stated), for which the cytotoxicity at 10 µM is -45.1%.
For `N#CCCN(CCC#N)C(=O)c1cccc(N2CCNC2=O)c1` the value was -18.7%; for `Cc1cccc(NC(=O)[C@@H]2CCCN2Cc2cnc3ccccn23)n1`, -7.22%.
Take `CC(C)NC(=O)Nc1cccc2c1CCN(S(C)(=O)=O)C2`: the cytotoxicity at 10 µM is -8.59%.
The same measure for `Cc1csc(N2CCN(Cc3cscn3)CC2C)n1` (configuration not stated): 16%; for `CC(=O)N1CCC(CCNC(C)c2cc(C)cc(C)c2)CC1` (configuration not stated): -9.8%; for `Cc1noc(C2CCN(CC(=O)N3CCNC(=O)C3)CC2)n1`: 2.41%.
For `CC(=O)N(CCc1ccccc1)CC(=O)Nc1ccccc1C#N` the value was 6.59%; for `COCCOC1CCN(C(=O)NCc2coc3ccccc23)CC1`, -8.93%; for `NCc1ccc(N2CCN(c3ncccn3)CC2)c(F)c1`, -50.8%.
For `Cn1cc(CCCN2CCN(Cc3cccc(O)c3)CC2)cn1` the value was -52.5%; for `CC(NCCCc1cnn(C)c1)c1ccc(Br)s1` (configuration not stated), 9.59%.
Take `CCN(Cc1csc(C)n1)c1cccc(CO)c1`: the cytotoxicity at 10 µM is -6.55%.
For `CC/C=C(/C)C(=O)NS(=O)(=O)c1ccc(C#N)c(C(F)(F)F)c1` the value was 2.99%.
For `CC(C)c1ccc(S(=O)(=O)Cc2nc(N)nc(N(C)C)n2)cc1` the value was -11.1%.
The same measure for `COC(=O)c1ccc(C(=O)NCc2ccc(Br)cc2)cn1`: -23.2%.
Consider `CCOCc1ccccc1NC(=O)NC1CCN(C(=O)OCC)CC1`, for which the cytotoxicity at 10 µM was -14.5%.
The same measure for `Cc1cc(Cl)c2c(c1)C1(NC(=O)c3cccnc3N1)C(=O)N2` (configuration not stated): 4.97%; for `O=c1ccc(-c2ccccc2F)nn1CCN1CCCS1(=O)=O`: -10%; for `CS(=O)(=O)N1CCC2(CC1)CC(NCc1ccccn1)c1ccccc12` (configuration not stated): -109%.
For `CC(=O)NCC(=O)N1Cc2nccn2CC(Cn2cccn2)C1` (configuration not stated) the value was 2.44%; for `Cn1cccc1-c1cc(C(=O)N2CCCC2c2nccs2)[nH]n1` (configuration not stated), 3.78%; for `Cc1ncc(CC(=O)N2CCC3(CCC(=O)N(CCO)C3)CC2)c(=O)[nH]1`, -44.7%.
For `Cc1cc(C(=O)NCCC2CN(C)CCO2)c2cccc(C)c2n1` (configuration not stated) the value was -2.94%; for `COc1ccc(-c2nc(CN3CCCC(OC)C3)c(C)o2)c(F)c1` (configuration not stated), -37.8%.
With `COc1nc2ccn(CCc3scnc3C)c(=O)c2cc1C#N`, the cytotoxicity at 10 µM turned out to be 12.8%.
The same measure for `CNC(=O)C(C)NC(=O)c1cc(COc2ccc(OC)cc2Cl)[nH]n1` (configuration not stated): 5.27%.
As for `Cc1nc2c(c(NCc3cc4ccccc4s3)n1)CCNCC2`, the cytotoxicity at 10 µM is -48.3%.
Regarding `Cc1cc(C(=O)N2C[C@@H](C(=O)O)[C@H](C(C)C)C2)cs1`, the cytotoxicity at 10 µM is -10.4%.
In the case of `O=C(CC1CCc2ccccc21)NC1(C(=O)O)CCOCC1` (configuration not stated), the cytotoxicity at 10 µM is -2.13%.
For the compound `Clc1ccc2cccnc2c1CN1CCCCC1Cn1cncn1` (configuration not stated), the cytotoxicity at 10 µM was 7.63%.
For `Cc1nccn1C1CCCN(C(=O)c2ccc3c(c2)nc(C)n3C)C1` (configuration not stated) the value was -9.75%.
For `CC(C)c1noc(CN2CCN(C(=O)c3cccnc3O)CC2)n1` the value was -9.86%.
For `O=C(c1cccc(OCc2cscn2)c1)N1CCOCC1` the value was -6.13%; for `CC(Cn1cccn1)NC(=O)NCCc1cccnc1` (configuration not stated), -5.25%.
As to `CCn1cnnc1C1CCN(C(=O)c2cc(C)c(C)s2)CC1`, the cytotoxicity at 10 µM was -26.9%.
As for `COc1ccccc1COCC(O)CN1CCC(c2ccn[nH]2)CC1` (configuration not stated), the cytotoxicity at 10 µM was -2.54%.
As to `COc1ccccc1C(O)CNc1c(C#N)c(=O)n(C)c(=O)n1C` (configuration not stated), the cytotoxicity at 10 µM was -2.9%.
Regarding `Cc1nccn1CC1CCCN1S(=O)(=O)Cc1cccc(C#N)c1` (configuration not stated), the cytotoxicity at 10 µM was -20.7%.
`CC(C)c1ncc2c(n1)CN(Cc1noc(-c3ccccc3)n1)CC2`: the cytotoxicity at 10 µM is -0.414%.
With `CC(C)c1nnc2n1CCN(C(=O)c1cccc(S(C)(=O)=O)c1)C2`, the cytotoxicity at 10 µM was -28.4%.
The same measure for `CCC1CN(C(=O)NCc2cccnc2-n2cccn2)CCO1` (configuration not stated): -12.5%.
`Cc1nc(C)n(CC2CCCN2Cc2nc3ccccc3c(=O)[nH]2)n1` (configuration not stated): the cytotoxicity at 10 µM is -4.35%.
For the compound `CCN(Cc1nc2c(cnn2C)c(=O)[nH]1)c1ccccc1`, the cytotoxicity at 10 µM was -7.36%.
As to `Cc1ccc(-c2cnn(CC(=O)NC(C)C)c2)cc1`, the cytotoxicity at 10 µM came out at 0.724%.
`N#Cc1cccc(NS(=O)(=O)c2ccc(C(=O)O)cc2F)c1`: the cytotoxicity at 10 µM was -3.67%.
`O=C(CCNc1ncccn1)N1CCN(c2nccs2)CC1`: the cytotoxicity at 10 µM is -11.6%.
For `C1CCCN(CC2CCCN(Cc3noc(C4CC4)n3)C2)CC1` (configuration not stated) the value was -12.7%; for `Cc1cnc(CNC(=O)NCc2cccnc2N(C)C)s1`, -12.4%; for `N#Cc1cccc(S(=O)(=O)NC(=O)COc2ccc3c(c2)CCC3)c1`, 1.33%.
The same measure for `CN(Cc1noc(C2CC2)n1)C1CCN(Cc2ccncc2)C1` (configuration not stated): -10.6%.
For `CCN(Cc1ccc2c(c1)OCO2)C(=O)c1ccc(C)[nH]c1=O` the value was -7.21%; for `CCc1n[nH]c(C2CN(C(=O)c3cnc(C)s3)CCO2)n1` (configuration not stated), -6.64%.
Regarding `Cc1ccc(N2CCCC(NCc3nc(C)c(C)o3)C2)nn1` (configuration not stated), the cytotoxicity at 10 µM is -3.18%.
The same measure for `Cn1nc2c(cc1=O)CN(Cc1nnc(-c3ccco3)o1)CC2`: -4.64%.
For `Fc1ccc(Cc2cnc(C3CCCN3)cn2)cc1` (configuration not stated) the value was -9.77%; for `Cc1cnnn1Cc1nnn2c1CN(Cc1cccs1)CCC2`, 8.28%; for `O=C(c1cccs1)N1CC[C@@H]2CN(C3CCOCC3)CCO[C@@H]2C1`, -110%.
Regarding `Cc1nc(CN2CCC3(CC2)NC(=O)CC3c2ccncc2)cs1` (configuration not stated), the cytotoxicity at 10 µM is 5.79%.
The same measure for `Cc1ccc(CN2CC(C(=O)Nc3ccccc3)C3(CCOCC3)C2)s1` (configuration not stated): -17.5%.
For `CN(C)C(=O)COCc1nnc2n1CCN(Cc1ccoc1)C2` the value was 8.49%.
Consider `Cc1nc(C2(O)CCCNCC2)sc1CCOc1ccc(F)c(F)c1` (configuration not stated), for which the cytotoxicity at 10 µM was -21.4%.
Take `O=C(c1ccc[nH]1)N1CCCn2c(CNC3CCC3)nnc2C1`: the cytotoxicity at 10 µM was -105%.
For `c1cncc(OC[C@@H]2CC[C@H]3[C@H](CCN3Cc3cccs3)O2)c1` the value was 6.23%.
The same measure for `CNc1nc2cn(CCc3ccc(F)cc3)c(=O)c-2c[nH]1`: 7.55%; for `CCNc1nc2cn(-c3ccc(OC(F)(F)F)cc3)c(=O)c-2c[nH]1`: 11.8%.

The record behind these values is ChEMBL document CHEMBL4513216, “Probing the Open Global Health Chemical Diversity Library for Multistage-Active Starting Points for Next-Generation Antimalarials” (ACS Infect Dis, 2020).
